Data as given in ChEMBL document CHEMBL1148339, “Synthesis, structure-activity relationships, and drug resistance of beta-d-3'-fluoro-2',3'-unsaturated nucleosides as anti-HIV Agents” (J Med Chem, 2004).

Substrate: Nc1ncnc2c1ncn2[C@H]1C=C[C@@H](CO)O1
Assay: Menten constant against adenosine deaminase (ADA)
Outline: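 Deamination by calf intestinal mucosa adenosine deaminase (0.15 units, MW 33 000, in 2 mL) in phosphate buffer pH 7.4 at 25 °C, substrate 15–100 μM, monitored by UV at 265 nm. Initial rates from graphical fitting of concentration vs time; Vmax and KM from Lineweaver–Burk plot, kcat calculated from enzyme amount.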

B1: Adenosine deaminase (Bos taurus), P56658 (protein)
chain: MAQTPAFNKPKVELHVHLDGAIKPETILYYGRKRGIALPADTPEELQNIIGMDKPLSLPEFLAKFDYYMPAIAGCREAVKRIAYEFVEMKAKDGVVYVEVRYSPHLLANSKVEPIPWNQAEGDLTPDEVVSLVNQGLQEGERDFGVKVRSILCCMRHQPSWSSEVVELCKKYREQTVVAIDLAGDETIEGSSLFPGHVKAYAEAVKSGVHRTVHAGEVGSANVVKEAVDTLKTERLGHGYHTLEDATLYNRLRQENMHFEVCPWSSYLTGAWKPDTEHPVVRFKNDQVNYSLNTDDPLIFKSTLDTDYQMTKNEMGFTEEEFKRLNINAAKSSFLPEDEKKELLDLLYKAYGMPSPASAEQCL
- Km: 30 µM
